Values after ≈ are worked out from the molar mass of the structure shown. Where only a bound is given, the exact number is not on record here.

In ChEMBL document CHEMBL1158765, “Cyclic peroxides derived from the marine sponge Plakortis simplex” (J Nat Prod, 2005) one finds IC50 data, which are given here for two compounds.

Format in all cases: functional, cell-based
The nature of assay [1]: Antitumor activity against human LXF 529L cells. Summed up:
(§1)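 Human tumor cell lines derived from patient tumors grown subcutaneously in NMRI nu/nu mice, cultured as monolayers and exposed to test compounds. Surviving cells were stained with a fluorescent dye. Doubling times 24-35 h. IC50 taken from concentration-dependent T/C values. Where not reached within the test range, IC extrapolated by linear regression if within 3-fold of the highest concentration.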

Assay [2] in a line: Antitumor activity against human MAXF 401NL cells. Summed up: as §1
A short description of assay [3]: Antitumor activity against human GXF251L cells. As to conditions: GXF 251L. The procedure, abridged:
as §1

The nature of assay [4]: Antitumor activity against human MEXF 642NL cells. Summed up: as §1
Assay [5] in a line: Antitumor activity against human UXF 1138L cells. The procedure, abridged:
as §1

Assay [6] in a line: Antitumor activity against human RXF 486L cells. The procedure, abridged: as §1

For orientation: IC50 means the midpoint of a concentration-inhibition curve. A lower IC50 goes with greater potency in that assay. Take `CCCCC[C@@]1(CC)C=C(CC)[C@@H](CC(=O)OC)OO1` (relative stereo): the half-maximal inhibitory concentration (IC50) in assay [1], in assay [2], in assay [3], in assay [4], in assay [5] and in assay [6] was > 10 µg/mL each time.

`CCCCCC[C@@]1(CC)C=C(CC)[C@@H](CC(=O)OC)OO1` (relative stereo): the IC50 in assay [1] was 7.7 µg/mL (≈ 25.8 µM); in assay [3], 8.3 µg/mL (≈ 27.8 µM); in assay [4], 7.2 µg/mL (≈ 24.1 µM); in assay [5] it was 14.4 µg/mL (≈ 48.3 µM); in assay [6], 14.1 µg/mL (≈ 47.2 µM).
